Assay results: ChEMBL document CHEMBL1133294, “Potent, selective 3-pyridylethanolamine beta3 adrenergic receptor agonists possessing a thiazole benzenesulfonamide pharmacophore” (Bioorg Med Chem Lett, 2000)

Columns and labels:
[1] = target: T1, Beta-3 adrenergic receptor (Homo sapiens, UniProt P13945); assay: Percent increase in adenylyl cyclase activation in CHO cells expressing human beta-3 adrenergic receptor; assay type: functional, cell-based
Method in brief: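 Functional adenylyl cyclase stimulation via the β3 receptor. Activation expressed as percent of the maximal stimulation produced by isoproterenol.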
Target sequence in this assay (P13945 whole entry, looked up): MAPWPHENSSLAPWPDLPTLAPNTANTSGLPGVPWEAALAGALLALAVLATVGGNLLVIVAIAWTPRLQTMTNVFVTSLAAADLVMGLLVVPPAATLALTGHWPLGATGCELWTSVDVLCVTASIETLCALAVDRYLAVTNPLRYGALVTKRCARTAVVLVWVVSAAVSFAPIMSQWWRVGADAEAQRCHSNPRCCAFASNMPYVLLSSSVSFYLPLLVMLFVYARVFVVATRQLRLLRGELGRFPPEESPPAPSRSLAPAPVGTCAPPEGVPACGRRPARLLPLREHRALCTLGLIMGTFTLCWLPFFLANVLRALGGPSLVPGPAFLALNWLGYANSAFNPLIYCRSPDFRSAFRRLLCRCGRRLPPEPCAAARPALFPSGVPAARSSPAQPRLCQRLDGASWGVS

[2] = target: T1, Beta-3 adrenergic receptor; assay: Stimulated increase in cAMP in CHO cells expressing human beta-3 receptor; assay type: functional, cell-based
Target sequence in this assay (P13945 whole entry): as the sequence (P13945 whole entry, looked up) above

[3] = target: Beta-1 adrenergic receptor (Homo sapiens, UniProt P08588); assay: Binding affinity (measured using [125I]iodocyanopindolol) against human Beta-1 adrenergic receptor expressed in CHO cells; assay type: cell-based
Method in brief: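 Membranes from CHO cells expressing cloned human β1 receptor; competition binding against 125I-iodocyanopindolol.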

[4] = target: Beta-2 adrenergic receptor (Homo sapiens, UniProt P07550); assay: Binding affinity against human Beta-2 adrenergic receptor expressed in CHO cells using [125I]iodocyanopindolol; assay type: cell-based
[5] = Oral bioavailability in dog; assay type: ADME, organism-based, Canis lupus familiaris; settings: in vivo
Method in brief: (§1)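 Beagle dogs dosed orally at 10 mg/kg (solution in 0.5% methylcellulose/0.02% sodium lauryl sulfate with 2 equiv HCl) and iv at 3 mg/kg (PEG400/ethanol/normal saline 60:20:20 v/v/v). Blood taken predose and at 5 (iv only), 15, 30 min, 1, 2, 6, 8, 24 h. Plasma drug measured by LC/MS/MS.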

[6] = Half life period was determined; assay type: ADME, organism-based, Canis lupus familiaris; settings: dog, in vivo; method in brief: as §1
[7] = Bioavailability after peroral administration in dogs; assay type: ADME, organism-based, Canis lupus familiaris; settings: dog, in vivo, po; method in brief: as §1

Sequence of Beta-1 adrenergic receptor (P08588 whole entry): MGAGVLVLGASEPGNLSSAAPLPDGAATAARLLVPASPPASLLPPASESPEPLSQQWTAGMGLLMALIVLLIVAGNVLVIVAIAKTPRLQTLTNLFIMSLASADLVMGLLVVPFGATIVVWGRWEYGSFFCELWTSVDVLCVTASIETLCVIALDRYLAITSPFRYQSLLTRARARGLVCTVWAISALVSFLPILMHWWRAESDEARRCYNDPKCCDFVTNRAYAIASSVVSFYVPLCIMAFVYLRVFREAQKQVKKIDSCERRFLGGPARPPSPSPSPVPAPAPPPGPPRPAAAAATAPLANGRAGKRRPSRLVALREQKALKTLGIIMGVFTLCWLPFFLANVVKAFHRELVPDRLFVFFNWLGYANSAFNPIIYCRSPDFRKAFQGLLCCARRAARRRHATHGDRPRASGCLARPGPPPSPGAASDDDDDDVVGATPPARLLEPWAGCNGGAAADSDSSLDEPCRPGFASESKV
Sequence of Beta-2 adrenergic receptor (P07550 whole entry): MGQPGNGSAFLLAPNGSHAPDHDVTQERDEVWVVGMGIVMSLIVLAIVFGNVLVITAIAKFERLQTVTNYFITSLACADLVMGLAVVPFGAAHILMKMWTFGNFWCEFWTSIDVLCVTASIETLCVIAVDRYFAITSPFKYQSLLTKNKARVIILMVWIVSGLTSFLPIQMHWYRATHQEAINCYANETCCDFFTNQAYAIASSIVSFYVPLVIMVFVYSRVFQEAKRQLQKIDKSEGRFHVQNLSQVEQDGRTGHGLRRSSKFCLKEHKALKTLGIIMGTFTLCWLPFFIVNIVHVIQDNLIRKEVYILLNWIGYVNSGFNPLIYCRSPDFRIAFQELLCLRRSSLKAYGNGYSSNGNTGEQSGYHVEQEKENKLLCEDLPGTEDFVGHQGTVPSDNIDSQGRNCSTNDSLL

Max stimulation [1] | EC50 [2] | IC50 [3] | IC50 [4] | bioavailability [5] | half-life [6] | bioavailability [7] | SMILES
91% | 9.1 nM | 90000 nM | 49000 nM |  |  |  | O=S(=O)(Nc1ccc(CCNC[C@H](O)c2cccnc2)cc1)c1ccc(-c2nc(-c3cc4ccccc4o3)cs2)cc1
70% | 33 nM | 9000 nM | 910 nM |  |  |  | O=S(=O)(Nc1ccc(CCNC[C@H](O)c2cccnc2)cc1)c1ccc(-c2nc(CCc3ccccc3)cs2)cc1
97% | 2.7 nM | 6000 nM | 8000 nM |  |  |  | O=S(=O)(Nc1ccc(CCNC[C@H](O)c2cccnc2)cc1)c1ccc(-c2nc(-c3ccc4ncccc4c3)cs2)cc1
81% | 9.5 nM | 1500 nM | 1900 nM |  |  |  | O=S(=O)(Nc1ccc(CCNC[C@H](O)c2cccnc2)cc1)c1ccc(-c2nc(-c3ccc(F)cc3)cs2)cc1
100% | 4.9 nM | 30000 nM | 50000 nM |  |  |  | O=S(=O)(Nc1ccc(CCNC[C@H](O)c2cccnc2)cc1)c1ccc(-c2nc(-c3c[nH]c4ccccc34)cs2)cc1
82% | 45 nM | 960 nM | 2100 nM |  |  |  | CC(=O)Nc1ccc(-c2csc(-c3ccc(S(=O)(=O)Nc4ccc(CCNC[C@H](O)c5cccnc5)cc4)cc3)n2)cc1
57% | 6.2 nM | 3000 nM | 2500 nM |  |  |  | O=S(=O)(Nc1ccc(CCNC[C@H](O)c2cccnc2)cc1)c1ccc(-c2nc(Cc3ccc(F)cc3)cs2)cc1
95% | 26 nM | 7000 nM | 3000 nM |  |  |  | O=S(=O)(Nc1ccc(CCNC[C@H](O)c2cccnc2)cc1)c1ccc(-c2nc(CCCC3CCCC3)cs2)cc1
84% | 1.2 nM | 52000 nM | 90000 nM |  |  |  | CCCCCCc1ccc(-c2csc(-c3ccc(S(=O)(=O)Nc4ccc(CCNC[C@H](O)c5cccnc5)cc4)cc3)n2)cc1
100% | 2.4 nM | 1600 nM | 2000 nM |  |  |  | CC(C)(C)c1ccc(-c2csc(-c3ccc(S(=O)(=O)Nc4ccc(CCNC[C@H](O)c5cccnc5)cc4)cc3)n2)cc1
58% | 45 nM | 1100 nM | 5700 nM |  |  |  | O=S(=O)(Nc1ccc(CCNC[C@H](O)c2cccnc2)cc1)c1ccc(-c2nc(-c3ccc(O)cc3)cs2)cc1
79% | 9.8 nM | 850 nM | 1000 nM |  |  |  | CCCCCCCCc1csc(Cc2ccc(S(=O)(=O)Nc3ccc(CCNC[C@H](O)c4cccnc4)cc3)cc2)n1
 |  |  |  | 13% |  |  | CCCCCCCCc1csc(N2CCc3cc(S(=O)(=O)Nc4ccc(CCNC[C@H](O)c5cccnc5)cc4)ccc32)n1
94% | 5.8 nM | 100000 nM | 93000 nM |  |  |  | O=S(=O)(Nc1ccc(CCNC[C@H](O)c2cccnc2)cc1)c1ccc(-c2nc(-c3cc4ccccc4s3)cs2)cc1
 |  |  |  |  | 3.6 h |  | O=c1n(CCCC2CCCC2)nnn1-c1ccc(S(=O)(=O)Nc2ccc(CCNC[C@H](O)c3cccnc3)cc2)cc1
100% | 2 nM | 13000 nM | 6300 nM |  |  |  | O=S(=O)(Nc1ccc(CCNC[C@H](O)c2cccnc2)cc1)c1ccc(-c2nc(-c3ccc4ccccc4c3)cs2)cc1
82% | 50 nM | 50000 nM | 16000 nM |  |  |  | CC(=O)NCCCCCc1csc(-c2ccc(S(=O)(=O)Nc3ccc(CCNC[C@H](O)c4cccnc4)cc3)cc2)n1
83% | 12 nM | 2500 nM | 2000 nM |  |  |  | O=S(=O)(Nc1ccc(CCNC[C@H](O)c2cccnc2)cc1)c1ccc(Cc2nc(Cc3ccc4ccccc4c3)cs2)cc1
69% | 40 nM | 7000 nM | 3000 nM |  |  |  | O=S(=O)(Nc1ccc(CCNC[C@H](O)c2cccnc2)cc1)c1ccc(-c2nc(-c3cccnc3)cs2)cc1
92% |  |  |  |  |  | 36% | O=S(=O)(Nc1ccc(CCNC[C@H](O)c2cccnc2)cc1)c1ccc(-c2nc(-c3ccc(F)c(F)c3)cs2)cc1
84% | 10 nM | 3700 nM | 3000 nM |  |  |  | CCCCCCCCc1csc(-c2ccc(S(=O)(=O)Nc3ccc(CCNC[C@H](O)c4cccnc4)cc3)cc2)n1
100% | 22 nM | 6500 nM | 4000 nM |  |  |  | O=S(=O)(Nc1ccc(CCNC[C@H](O)c2cccnc2)cc1)c1ccc(-c2nc(-c3ccccn3)cs2)cc1
79% | 7.3 nM | 19000 nM | 47000 nM |  |  |  | O=S(=O)(Nc1ccc(CCNC[C@H](O)c2cccnc2)cc1)c1ccc(-c2nc(-c3cnc4ccccc4c3)cs2)cc1
75% | 5 nM | 3300 nM | 2300 nM |  |  |  | O=S(=O)(Nc1ccc(CCNC[C@H](O)c2cccnc2)cc1)c1ccc(-c2nc(Cc3ccc4ccccc4c3)cs2)cc1

SMILES | Max stimulation [1] | EC50 [2] | IC50 [3] | IC50 [4] | bioavailability [5] | half-life [6] | bioavailability [7]
CCCCCCc1csc(-c2ccc(S(=O)(=O)Nc3ccc(CCNC[C@H](O)c4cccnc4)cc3)cc2)n1 | 69% | 51 nM | 40000 nM | 620 nM |  |  | 
